The term IC50 denotes the concentration at which inhibition is half-maximal. Higher therefore signals weaker potency. As usually defined, the Ki is a dissociation constant, usually derived from enzyme kinetics or from competition with a known ligand. As a reminder, the inhibition is the change of the read-out against control, counted positive when it falls.

For test [1], the target named is T1, Spike glycoprotein (Severe acute respiratory syndrome coronavirus 2, UniProt P0DTC2). The experiment in a line: Competitive inhibition of biotinylated heparin binding to His-tagged wild type SARS-COV-2 spike protein incubated for 300 sec by biolayer interferometry streptavidin sensor based assay. The method in brief:
(§1)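 Streptavidin BLI sensor tips loaded with biotinylated heparin and exposed to wild-type S protein (1 μM) mixed with test compound (0–500 μM) in TBS (20 mM Tris, pH 7.4, 0.02% BSA). Bound (%) was taken from the BLI response. IC50 came from nonlinear regression, and Ki was derived from IC50 by the Cheng–Prusoff equation.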

Test [2] addresses T1, Spike glycoprotein. Description: Competitive inhibition of biotinylated heparin binding to His-tagged wild type SARS-COV-2 spike protein assessed inhibition constant incubated for 300 sec by biolayer interferometry streptavidin sensor based assay. The method in brief: as §1
Test [3] addresses Spike glycoprotein (Severe acute respiratory syndrome coronavirus 2) (UniProt P0DTC2). Description: Competitive inhibition of biotinylated heparin binding to His-tagged wild type SARS-COV-2 spike protein at 50 uM incubated for 300 sec by biolayer interferometry streptavidin sensor based assay.

Activity calls are given as the source filed them. The calls are words filed in the database; no cut-off is given here.

Consider `CCCCCCCCO[C@H]1O[C@@H](C)[C@@H](O[C@@H]2O[C@@H](C)[C@@H](O[C@@H]3O[C@@H](C)[C@@H](O[C@@H]4O[C@@H](C)[C@@H](OS(=O)(=O)O)[C@@H](OS(=O)(=O)O)[C@@H]4OS(=O)(=O)O)[C@@H](OS(=O)(=O)O)[C@@H]3OS(=O)(=O)O)[C@@H](OS(=O)(=O)O)[C@@H]2OS(=O)(=O)O)[C@@H](OS(=O)(=O)O)[C@@H]1OS(=O)(=O)O`, for which the half-maximal inhibitory concentration (IC50) in test [1] was found to be 86.9 µM. Moreover, the Ki in test [2] is 3.02 µM. Also, the inhibition entry in test [3] was “Active”. With `CCCCCCCCO[C@H]1O[C@@H](C)[C@@H](O[C@@H]2O[C@@H](C)[C@@H](OS(=O)(=O)O)[C@@H](O[C@@H]3O[C@@H](C)[C@@H](O[C@@H]4O[C@@H](C)[C@@H](OS(=O)(=O)O)[C@@H](OS(=O)(=O)O)[C@@H]4OS(=O)(=O)O)[C@@H](OS(=O)(=O)O)[C@@H]3OS(=O)(=O)O)[C@@H]2OS(=O)(=O)O)[C@@H](OS(=O)(=O)O)[C@@H]1OS(=O)(=O)O`, the inhibition entry in test [3] is “Active”. `CCCCCCCCO[C@H]1O[C@@H](C)[C@@H](OS(=O)(=O)O)[C@@H](O[C@@H]2O[C@@H](C)[C@@H](OS(=O)(=O)O)[C@@H](O[C@@H]3O[C@@H](C)[C@@H](OS(=O)(=O)O)[C@@H](O[C@@H]4O[C@@H](C)[C@@H](OS(=O)(=O)O)[C@@H](OS(=O)(=O)O)[C@@H]4OS(=O)(=O)O)[C@@H]3OS(=O)(=O)O)[C@@H]2OS(=O)(=O)O)[C@@H]1OS(=O)(=O)O` yielded an inhibition in test [3] of under 10%.

These data come from ChEMBL document CHEMBL5107952, “Synthesis of low-molecular weight fucoidan derivatives and their binding abilities to SARS-CoV-2 spike proteins” (RSC Med Chem, 2021).
